# From ChEMBL document CHEMBL1157190, “Design, synthesis, and anticonvulsant activity of N-phenylamino derivatives of 3,3-dialkyl-pyrrolidine-2,5-diones and hexahydro-isoindole-1,3-diones” (Bioorg Med Chem, 2008)
# The source made the active and inactive calls. The calls are words filed in the database; no cut-off is given here.
# Experiments:
# [1] = Lipophilicity, log kw of compound by RP-HPLC; assay type: physicochemical
# In short: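 RP-HPLC on a C18 end-capped column at room temperature, with UV detection at 214 nm and uracil as the unretained marker. Capacity factor k = (tr − t0)/t0, from the mean of three measurement sets. log k extrapolated to 100% water (log k = log kw − Sφ) to give log kw.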
# Mus musculus [2] = assay: Anticonvulsant activity in ip dosed CF1 albino mouse assessed as inhibition of subcutaneous pentylenetetrazole-induced electrical stimulus at 300 mg/kg after 4 hrs; assay type: functional, organism-based; design: dose 300 mg/kg
# In short: (§1)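 Male CF-1 mice injected intraperitoneally at 30, 100 and 300 mg/kg, suspended in 0.5% methylcellulose/water. MES or subcutaneous pentylenetetrazole challenge at 0.5 and 4 h; selected compounds also at 1 or 2 h.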
# Mus musculus [3] = assay: Anticonvulsant activity in ip dosed CF1 albino mouse assessed as inhibition of maximal electroshock-induced electrical stimulus at 300 mg/kg after 4 hrs; assay type: functional, organism-based; design: dose 300 mg/kg; in short: as §1
# Mus musculus [4] = assay: Neurotoxicity in ip dosed CF1 albino mouse at 300 mg/kg after 4 hrs by rotarod test; assay type: toxicity, organism-based; design: dose 300 mg/kg, route intraperitoneal; details: in vivo
# In short: (§2)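 CF-1 mice given 30, 100 or 300 mg/kg ip in 0.5% methylcellulose/water, examined at 0.5 and 4 h. Rotorod test: neurotoxicity is the inability to keep equilibrium on the rod for a given time. Value is the minimum dose giving motor impairment; a dash means none at 300 mg/kg.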
# Mus musculus [5] = assay: Anticonvulsant activity in ip dosed CF1 albino mouse assessed as inhibition of subcutaneous pentylenetetrazole-induced electrical stimulus after 0.5 hr; assay type: functional; in short: as §1
# Mus musculus [6] = assay: Anticonvulsant activity in ip dosed CF1 albino mouse assessed as inhibition of maximal electroshock-induced electrical stimulus after 0.5 hr; assay type: functional; in short: as §1
# Mus musculus [7] = assay: Neurotoxicity in ip dosed CF1 albino mouse after 0.5 hr by rotarod test; assay type: toxicity, organism-based; details: in vivo; in short: as §2
# Rattus norvegicus [8] = assay: Anticonvulsant activity in Sprague-Dawley rat assessed as protection against seizure at 30 mg/kg, po after 4 hrs by maximal electroshock test; assay type: functional
# In short: (§3)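 Male Sprague–Dawley rats; compound suspended in 0.5% methylcellulose/water and given orally at a fixed 30 mg/kg, four rats per time point. MES test run at 0.25, 0.5, 1, 2 and 4 h after dosing, with motor impairment checked in parallel. Read-out: number of rats of four protected.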
# Mus musculus [9] = assay: Anticonvulsant activity in ip dosed CF1 albino mouse assessed as inhibition of maximal electroshock-induced electrical stimulus after 4 hrs; assay type: functional; in short: as §1
# Mus musculus [10] = assay: Neurotoxicity in ip dosed CF1 albino mouse after 4 hrs by rotarod test; assay type: toxicity, organism-based; details: in vivo; in short: as §2
# Mus musculus [11] = assay: Anticonvulsant activity in ip dosed CF1 albino mouse assessed as inhibition of maximal electroshock-induced electrical stimulus at 300 mg/kg after 0.5 hr; assay type: functional, organism-based; design: dose 300 mg/kg; in short: as §1
# Mus musculus [12] = assay: Anticonvulsant activity in ip dosed CF1 albino mouse assessed as inhibition of subcutaneous pentylenetetrazole-induced electrical stimulus at 300 mg/kg after 0.5 hr; assay type: functional, organism-based; design: dose 300 mg/kg; in short: as §1
# Mus musculus [13] = assay: Neurotoxicity in ip dosed CF1 albino mouse at 300 mg/kg after 0.5 hr by rotarod test; assay type: toxicity, organism-based; design: dose 300 mg/kg, route intraperitoneal; details: in vivo; in short: as §2
# Rattus norvegicus [14] = assay: Anticonvulsant activity in Sprague-Dawley rat assessed as protection against seizure at 30 mg/kg, po after 2 hrs by maximal electroshock test; assay type: functional; in short: as §3
# Rattus norvegicus [15] = assay: Anticonvulsant activity in Sprague-Dawley rat assessed as protection against seizure at 30 mg/kg, po after 1 hr by maximal electroshock test; assay type: functional; in short: as §3
# Rattus norvegicus [16] = assay: Anticonvulsant activity in Sprague-Dawley rat assessed as protection against seizure at 50 mg/kg, po after 0.5 hr by subcutaneous pentylenetetrazole test; assay type: functional
# In short: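 Male Sprague–Dawley rats dosed orally at 50 mg/kg as a 0.5% methylcellulose/water suspension, four animals per time point. Convulsant given subcutaneously at 0.25, 0.5, 1, 2 and 4 h after dosing; rotorod motor impairment assessed in parallel. Read-out: number of rats of four protected.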
log K [1],Compound,Activity (Mus musculus [2]),Activity (Mus musculus [3]),Activity (Mus musculus [4]),Activity (Mus musculus [5]),Activity (Mus musculus [6]),Activity (Mus musculus [7]),Activity (Rattus norvegicus [8]),Activity (Mus musculus [9]),Activity (Mus musculus [10]),Activity (Mus musculus [11]),Activity (Mus musculus [12]),Activity (Mus musculus [13]),Activity (Rattus norvegicus [14]),Activity (Rattus norvegicus [15]),Activity (Rattus norvegicus [16])
2.401,CCCC1(C)CC(=O)N(Nc2cccc(Cl)c2)C1=O (configuration not stated),inactive,inactive,Not Active,300 mg/kg,300 mg/kg,100 mg/kg,,,,,,,,,
2.445,CCCC1(C)CC(=O)N(Nc2ccc(Cl)cc2)C1=O (configuration not stated),,,,100 mg/kg,100 mg/kg,100 mg/kg,inactive,300 mg/kg,300 mg/kg,,,,,,
2.244,CCC1(CC)CC(=O)N(Nc2ccccc2Cl)C1=O,inactive,inactive,Not Active,300 mg/kg,,100 mg/kg,,,,inactive,,,,,
1.928,CCC1(C)CC(=O)N(Nc2ccc(C)cc2)C1=O (configuration not stated),inactive,inactive,Not Active,300 mg/kg,300 mg/kg,300 mg/kg,,,,,,,,,
,CNN1C(=O)CC(C)(C)C1=O,inactive,inactive,Not Active,,,,,,,inactive,inactive,Not Active,,,
2.566,CCCCC1(C)CC(=O)N(Nc2ccccc2Cl)C1=O (configuration not stated),inactive,inactive,Not Active,300 mg/kg,300 mg/kg,300 mg/kg,,,,,,,,,
2.029,CCC1(C)CC(=O)N(Nc2ccccc2Cl)C1=O (configuration not stated),inactive,inactive,Not Active,,300 mg/kg,300 mg/kg,,,,,inactive,,,,
2.364,CCCC1(C)CC(=O)N(Nc2ccccc2Cl)C1=O (configuration not stated),inactive,inactive,Not Active,300 mg/kg,300 mg/kg,300 mg/kg,,,,,,,,,
1.864,CCC1(C)CC(=O)N(Nc2ccccc2C)C1=O (configuration not stated),inactive,inactive,,,300 mg/kg,100 mg/kg,,,100 mg/kg,,inactive,,,,
2.173,O=C1C2CCCCC2C(=O)N1Nc1cccc(Cl)c1 (configuration not stated),inactive,inactive,Not Active,300 mg/kg,,300 mg/kg,,,,inactive,,,,,
2.221,CCC1(CC)CC(=O)N(Nc2ccc(Br)cc2)C1=O,inactive,inactive,Not Active,,,,,,,inactive,inactive,Not Active,,,
1.642,Cc1ccc(NN2C(=O)CC(C)(C)C2=O)cc1,inactive,inactive,Not Active,300 mg/kg,300 mg/kg,100 mg/kg,,,,,,,,,
1.826,CCC1(CC)CC(=O)N(Nc2ccccc2)C1=O,inactive,inactive,Not Active,,,300 mg/kg,,,,inactive,inactive,,,,
2.183,CCC1(C)CC(=O)N(Nc2cccc(Cl)c2)C1=O (configuration not stated),,,,,300 mg/kg,300 mg/kg,inactive,,,,,,inactive,inactive,inactive
